Article PMC6354736 (iScience, 2019)

What was measured:
OCT4 = test: NCCIT-OCT4 response element-driven luciferase reporter assay; format: cell-based, human; settings: for induction of OCT4 expression in NCCIT-OCT4 reporter cell line: histone demethylase inhibitors incubated for 48 h
NANOG = test: NCCIT-NANOG response element-driven luciferase reporter assay; format: cell-based, human
human fibroblasts = test: qRT-PCR of reprogramming-associated genes in human fibroblasts; format: cell-based
[1] = test system: human primary fibroblasts; test: OSKM episomal reprogramming, TRA-1-60+ colonies counting; format: cell-based
Outline: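 Human primary fibroblasts, including OSKM-resistant lines and fibroblasts carrying an LTR7-EGFP promoter reporter, transfected with episomal OSKM with or without test compound; OSKM-only fibroblasts serve as comparison. ESC-like colonies stained for TRA-1-60, and reprogramming efficiency taken as the count of TRA-1-60-positive colonies.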

KDM5 = KDM5 demethylase activity/inhibition assay; format: biochemical
KDM4 = KDM4 demethylase activity/inhibition assay; format: biochemical
LSD1 = LSD1 (Homo sapiens, UniProt O60341); test: LSD1 activity/inhibition assay; format: biochemical
KDM5C = KDM5C (Homo sapiens, UniProt P41229); test: Demethylase assay on KDM5C immunoprecipitated from cells; format: biochemical
Sequence of KDM5C (P41229 whole entry): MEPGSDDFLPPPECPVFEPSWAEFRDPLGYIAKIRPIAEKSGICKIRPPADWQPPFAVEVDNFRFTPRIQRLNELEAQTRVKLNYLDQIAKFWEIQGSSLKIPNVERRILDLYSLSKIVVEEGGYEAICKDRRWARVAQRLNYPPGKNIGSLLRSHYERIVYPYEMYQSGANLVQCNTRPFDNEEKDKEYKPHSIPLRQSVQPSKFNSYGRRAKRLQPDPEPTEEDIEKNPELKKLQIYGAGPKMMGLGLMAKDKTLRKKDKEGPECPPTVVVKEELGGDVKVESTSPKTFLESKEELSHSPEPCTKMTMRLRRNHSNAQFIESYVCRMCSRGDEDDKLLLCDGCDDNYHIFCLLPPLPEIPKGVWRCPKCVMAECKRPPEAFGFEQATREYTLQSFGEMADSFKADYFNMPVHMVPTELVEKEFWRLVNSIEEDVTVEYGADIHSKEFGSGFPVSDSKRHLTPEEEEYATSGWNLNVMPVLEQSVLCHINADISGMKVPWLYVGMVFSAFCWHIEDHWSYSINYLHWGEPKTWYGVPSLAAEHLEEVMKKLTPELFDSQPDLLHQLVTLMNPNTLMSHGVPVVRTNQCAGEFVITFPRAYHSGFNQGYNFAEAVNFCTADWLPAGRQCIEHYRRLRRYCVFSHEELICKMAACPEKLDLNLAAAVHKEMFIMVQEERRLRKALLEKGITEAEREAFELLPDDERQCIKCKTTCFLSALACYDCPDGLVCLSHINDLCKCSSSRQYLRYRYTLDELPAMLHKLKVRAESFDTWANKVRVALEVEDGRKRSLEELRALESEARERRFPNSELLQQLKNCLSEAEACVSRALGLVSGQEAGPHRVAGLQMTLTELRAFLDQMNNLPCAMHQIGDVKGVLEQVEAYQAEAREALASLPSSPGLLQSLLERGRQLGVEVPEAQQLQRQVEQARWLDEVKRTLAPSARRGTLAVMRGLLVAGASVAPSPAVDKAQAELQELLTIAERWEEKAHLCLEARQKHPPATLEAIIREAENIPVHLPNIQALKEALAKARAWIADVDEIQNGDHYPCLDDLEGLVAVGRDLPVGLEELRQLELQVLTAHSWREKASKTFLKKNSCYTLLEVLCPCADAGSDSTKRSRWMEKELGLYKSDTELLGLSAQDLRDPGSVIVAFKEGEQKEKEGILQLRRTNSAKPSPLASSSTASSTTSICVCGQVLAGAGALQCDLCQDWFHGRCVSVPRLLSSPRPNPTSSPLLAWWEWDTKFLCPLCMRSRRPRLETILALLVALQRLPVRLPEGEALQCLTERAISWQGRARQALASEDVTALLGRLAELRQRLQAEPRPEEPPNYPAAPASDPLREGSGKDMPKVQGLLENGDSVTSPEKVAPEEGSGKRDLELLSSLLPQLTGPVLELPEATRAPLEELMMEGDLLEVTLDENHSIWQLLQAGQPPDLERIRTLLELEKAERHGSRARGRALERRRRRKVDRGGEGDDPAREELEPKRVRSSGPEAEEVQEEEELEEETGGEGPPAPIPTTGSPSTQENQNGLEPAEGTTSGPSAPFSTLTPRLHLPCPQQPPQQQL

KDM5D = test: Demethylase assay on KDM5D immunoprecipitated from cells; format: biochemical
hPSCs = test: Viability and maintenance of hPSCs after single cell expansion; format: cell-based, human; settings: 10 μM
methylated H3K4 = test: In vitro H3K4 methylation assay; format: biochemical; settings: micromolar concentrations

CC(C)c1c(-c2ccccc2)[nH]c2c(C#N)cnn2c1=O [CPI-455]
induction of OCT4 expression in NCCIT-OCT4 reporter cell line (OCT4): 3 fold

Clc1ccc(N/N=C(\c2ccccc2)c2ccccn2)nc1 [JIB-04]
induction of OCT4 expression in NCCIT-OCT4 reporter cell line (OCT4): 5 fold

Cc1ccc(-c2cn3cc(C)ccc3n2)cc1 [O4I3, 6-methyl-2-(p-tolyl)imidazo[1,2-a]pyridine]
induction of OCT4 (OCT4; NCCIT-OCT4 reporter cells, low nanomolar doses, compared with untreated cells): ~10 fold | induction of NANOG (NANOG; NCCIT-NANOG reporter cells, low nanomolar doses, compared with untreated cells): ~10 fold | increase of CDH1 mRNA (human fibroblasts; human fibroblasts): about 100 fold | induction of NANOG mRNA (human fibroblasts; human fibroblasts): approximately 10 fold | increase of SOX2 mRNA (human fibroblasts; human fibroblasts, 50 nM): about 100 fold | induction of OCT4 mRNA (human fibroblasts; human fibroblasts, 50 nM): approximately 10 fold | CDH1 mRNA level versus hPSCs (human fibroblasts; treated human fibroblasts): approximately 10% | NANOG mRNA level versus hPSCs (human fibroblasts; treated human fibroblasts): ~1% | OCT4 mRNA level versus hPSCs (human fibroblasts; treated human fibroblasts): ~0.1% | SOX2 mRNA level versus hPSCs (human fibroblasts; treated human fibroblasts): ~1% | increase of the number of TRA-1-60-positive colonies ([1]; 50 nM added to OSKM, HF1 and HF2, compared with OSKM-only-treated fibroblasts): 10–20 times | iPSC-like colonies in fibroblasts resistant to OSKM-mediated reprogramming ([1]; HFF-LTR7-EGFP and HF4, with OSKM): appeared | episome-based reprogramming efficiency ([1]; with compound, from ∼0.01% without): ~0.1% | IC50 (KDM5; read-out: KDM5 IC50, whole-cell nuclear extraction): 0.79 nM | IC50 (KDM4; read-out: KDM4 IC50, whole-cell nuclear extraction): 249 nM | inhibition of LSD1 activity (LSD1): could not be detected | inhibitory effect on LSD1 (LSD1; even at a concentration of 100 μM): hardly detected | fold less potent IC50 on KDM5C than on KDM5A (KDM5C): 40 fold | fold less potent IC50 on KDM5D than on KDM5A (KDM5D): 20 fold

Cc1ccc(-c2nc3ccc(C)cn3c2CC(=O)N(C)C)cc1 [zolpidem, reference compound]
induction in NCCIT-OCT4 reporter cells (OCT4; 10 μM, 48 h): ~2 fold | induction in NCCIT-NANOG reporter cells (NANOG; 10 μM, 48 h): ~2 fold | maintenance of iPSCs (hPSCs): promoted the maintenance | iPSC-like colonies in fibroblasts resistant to OSKM-mediated reprogramming ([1]; 10 μM, with OSKM): appeared | protection of H3K4 methylation (methylated H3K4): protected | inhibition of KDM5 (KDM5; micromolar concentrations): inhibited | inhibition of KDM4 (KDM4; micromolar concentrations): inhibited | inhibition of LSD1 activity (LSD1): could not be detected
